Reference: ChEMBL document CHEMBL3621152, “Highly Efficient Synthesis of 1,3-Dihydroxy-2-carboxycarbazole and Its Neuroprotective Effects” (ACS Med Chem Lett, 2015)
The source made the active and inactive calls. The calls are words filed in the database; no cut-off is given here.

Key:
[1] = Antioxidant activity assessed as DPPH radical scavenging activity at 0.3 to 10 uM incubated for 30 mins at 37 degC; type: physicochemical; conditions: 0.5 h
In short: (§1)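 Test compound or trolox incubated with DPPH (50 µM) in MeOH at 37 °C for 30 min at the indicated concentrations; radical scavenging read as absorbance at 517 nm.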

[2] = target: T1, Amyloid-beta precursor protein (Homo sapiens, UniProt P05067); assay: Inhibition of amyloid beta (1 to 42) (unknown origin) aggregation incubated for 48 hrs by Thioflavin-T Abeta aggregation assay
T1 sequence (P05067 whole entry): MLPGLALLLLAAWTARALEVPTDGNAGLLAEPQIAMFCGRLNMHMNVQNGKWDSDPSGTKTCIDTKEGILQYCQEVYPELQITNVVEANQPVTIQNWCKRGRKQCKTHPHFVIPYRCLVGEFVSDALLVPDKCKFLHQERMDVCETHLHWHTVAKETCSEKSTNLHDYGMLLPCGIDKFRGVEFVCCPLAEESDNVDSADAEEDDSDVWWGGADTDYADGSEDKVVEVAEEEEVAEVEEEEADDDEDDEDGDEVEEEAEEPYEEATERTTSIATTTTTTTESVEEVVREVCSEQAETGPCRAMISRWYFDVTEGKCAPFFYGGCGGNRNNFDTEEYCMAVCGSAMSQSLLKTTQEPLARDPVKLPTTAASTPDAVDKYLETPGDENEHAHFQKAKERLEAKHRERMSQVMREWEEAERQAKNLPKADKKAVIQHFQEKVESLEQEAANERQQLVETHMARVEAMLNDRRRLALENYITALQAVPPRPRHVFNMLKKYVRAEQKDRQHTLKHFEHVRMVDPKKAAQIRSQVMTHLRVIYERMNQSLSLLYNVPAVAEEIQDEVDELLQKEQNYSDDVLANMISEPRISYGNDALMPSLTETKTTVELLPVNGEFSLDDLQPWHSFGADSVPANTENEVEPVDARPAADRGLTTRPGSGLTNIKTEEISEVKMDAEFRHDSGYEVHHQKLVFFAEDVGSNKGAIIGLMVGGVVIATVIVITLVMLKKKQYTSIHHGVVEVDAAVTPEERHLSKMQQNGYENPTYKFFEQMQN
In short: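 Aβ42 (10 µM) incubated with compound at the indicated concentrations for 48 h; aggregation measured by thioflavin T assay; curcumin (10 µM) used as positive control.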

[3] = Antioxidant activity assessed as DPPH radical scavenging activity at 0.3 to 100 uM incubated for 30 mins at 37 degC; type: physicochemical; conditions: 0.5 h; in short: as §1
MC65 [4] = assay: Effect on Abeta40 production in human MC65 cells at 0.1 to 1 uM incubated for 48 hrs under tetracycline removal condition by ELISA method; type: functional, cell-based
In short: (§2)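 MC65 human neuroblastoma cells, which conditionally express APP C-terminal fragment C99 under tetracycline suppression, treated under -TC conditions for 48 h; Aβ40 and Aβ42 measured in the collected medium by ELISA.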

MC65 [5] = assay: Neuroprotective activity in human MC65 cells assessed as protection against tetracycline removal-induced toxicity at 0.3 uM incubated for 72 hrs by MTT method; type: functional, cell-based
In short: (§3)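 Aβ toxicity in MC65 cells (C99 expression induced by tetracycline removal) with compound present at the indicated concentrations under -TC conditions for 72 h; viability read by MTT assay.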

MC65 [6] = assay: Effect on Abeta42 production in human MC65 cells at 0.1 to 1 uM incubated for 48 hrs under tetracycline removal condition by ELISA method; type: functional, cell-based; in short: as §2
MC65 [7] = assay: Neuroprotective activity in human MC65 cells assessed as protection against tetracycline removal-induced toxicity at 10 uM incubated for 72 hrs by MTT method; type: functional, cell-based; in short: as §3
[8] = target: T1, Amyloid-beta precursor protein; assay: Inhibition of amyloid beta oligomerization in human MC65 cells assessed as small AbetaOs formation at 0.3 uM incubated for 48 hrs under tetracycline removal condition by Western blot method; type: cell-based
In short: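 MC65 cells incubated with compound under -TC conditions for 48 h; culture lysates analyzed by Western blot with 6E10 antibody for Aβ oligomers.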

MC65 [9] = assay: Neuroprotective activity in human MC65 cells assessed as protection against tetracycline removal-induced toxicity UP TO 10 uM incubated for 72 hrs by MTT method; type: functional, cell-based; conditions: in the assay text read “UP TO 100 uM” for “UP TO 10 uM”; in short: as §3

Cc1c(C)c2c(c(C)c1O)CCC(C)(C(=O)O)O2 (stereo not given) [TROLOX]
Activity [1]: Active

O=C(O)c1c(O)cc2c([nH]c3ccccc32)c1O
IC50 [2]: 15 µM | inhibition [2]: Dose-dependent effect | Activity [3]: Active | Activity (MC65 [4]): inactive | Activity (MC65 [5]): Active | Activity (MC65 [6]): inactive | Activity (MC65 [7]): Active | inhibition [8]: Active

O=C(O)c1c(O)cccc1O
Activity (MC65 [9]): inactive
